According to ChEMBL document CHEMBL4610021, “Synthesis and immunostimulatory activity of sugar-conjugated TLR7 ligands” (Bioorg Med Chem Lett, 2020):
pEC50: −log10 of the molar value.

Experiments:
Format in all cases: cell-based
[1] = target: T1, Toll-like receptor 7 (Mus musculus, UniProt P58681); test: Agonist activity at TLR7 in mouse RAW264.7 cells assessed as immunostimulatory activity by measuring increase in TNFalpha secretion incubated for 18 hrs by ELISA
T1 sequence (P58681 whole entry): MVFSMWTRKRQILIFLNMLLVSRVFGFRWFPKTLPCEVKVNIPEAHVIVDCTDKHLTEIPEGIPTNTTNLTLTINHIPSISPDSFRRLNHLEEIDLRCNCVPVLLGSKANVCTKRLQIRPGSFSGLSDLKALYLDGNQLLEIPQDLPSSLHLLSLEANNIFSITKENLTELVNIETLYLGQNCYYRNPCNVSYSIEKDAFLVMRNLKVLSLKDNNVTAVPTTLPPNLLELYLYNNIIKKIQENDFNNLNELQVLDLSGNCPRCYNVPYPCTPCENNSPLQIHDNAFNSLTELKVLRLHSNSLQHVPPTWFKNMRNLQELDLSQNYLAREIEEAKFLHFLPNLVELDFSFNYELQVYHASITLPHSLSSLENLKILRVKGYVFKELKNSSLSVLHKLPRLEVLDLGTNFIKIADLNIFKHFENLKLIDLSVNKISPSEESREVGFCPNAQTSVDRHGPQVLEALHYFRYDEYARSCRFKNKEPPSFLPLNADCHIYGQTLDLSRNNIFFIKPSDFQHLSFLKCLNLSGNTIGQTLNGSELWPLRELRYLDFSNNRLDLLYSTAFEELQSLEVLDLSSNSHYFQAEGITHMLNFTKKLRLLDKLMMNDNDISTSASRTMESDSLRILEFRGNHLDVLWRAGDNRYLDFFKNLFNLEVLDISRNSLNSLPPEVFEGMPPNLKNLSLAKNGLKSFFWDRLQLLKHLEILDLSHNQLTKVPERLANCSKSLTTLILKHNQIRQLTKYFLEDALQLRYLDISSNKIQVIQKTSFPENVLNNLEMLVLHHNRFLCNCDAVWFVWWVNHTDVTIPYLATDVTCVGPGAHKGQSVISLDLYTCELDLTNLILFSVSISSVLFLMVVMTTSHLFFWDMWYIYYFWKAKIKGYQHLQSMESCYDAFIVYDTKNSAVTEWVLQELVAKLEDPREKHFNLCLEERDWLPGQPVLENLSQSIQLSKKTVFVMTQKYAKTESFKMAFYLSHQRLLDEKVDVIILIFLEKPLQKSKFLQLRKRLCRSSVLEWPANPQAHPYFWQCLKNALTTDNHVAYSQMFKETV
How it was run: (§1)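 Murine RAW264.7 macrophages plated at 1×10^4 cells/well, incubated 18 h with serially diluted compound; 0.25% DMSO vehicle. TNF-α in culture supernatant measured by ELISA. EC50 calculated by curve fitting; Emax as % of unconjugated reference ligand. Means ± SD of triplicate, representative of three independent experiments.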

[2] = target: T2, Toll-like receptor 7 (Mus musculus) (UniProt P58681); test: Agonist activity at TLR7 in mouse RAW264.7 cells assessed as immunostimulatory activity by measuring increase in TNFalpha secretion incubated for 18 hrs by ELISA relative to 1V209; how it was run: as §1
T2 sequence (whole entry): T1 sequence (P58681 whole entry)

[3] = target: T1, Toll-like receptor 7; test: Agonist activity at TLR7 in mouse BMDC cells assessed as immunostimulatory activity by measuring increase in IL6 secretion incubated for 18 hrs by ELISA
How it was run: (§2)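 Primary murine bone marrow-derived dendritic cells plated at 1×10^5 cells/well and exposed to serially diluted compound; 0.25% DMSO vehicle. IL-6 in supernatant measured by ELISA. EC50 calculated by curve fitting; Emax expressed as % relative to the unconjugated reference ligand. Means ± SD of triplicate, representative of three independent experiments.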

[4] = target: T2, Toll-like receptor 7 (Mus musculus); test: Agonist activity at TLR7 in mouse BMDC cells assessed as immunostimulatory activity by measuring increase in IL6 secretion incubated for 18 hrs by ELISA relative to 1V209; how it was run: as §2
[5] = target: T1, Toll-like receptor 7; test: Agonist activity at TLR7 in mouse RAW264.7 cells assessed as immunostimulatory activity by measuring increase in TNFalpha secretion incubated for 6 hrs in absence of actin polymerization inhibitor cytochalasin D by ELISA
How it was run: (§3)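 RAW264.7 cells seeded at 1.5×10^4 cells/well, pre-incubated with or without 1 μM cytochalasin D, then exposed 6 h to serially diluted compound. TNF-α and IL-6 in supernatants determined by ELISA. Means ± SD of triplicate, representative of three independent experiments.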

[6] = target: T1, Toll-like receptor 7; test: Agonist activity at TLR7 in mouse RAW264.7 cells assessed as immunostimulatory activity by measuring increase in TNFalpha secretion preincubated with actin polymerization inhibitor cytochalasin D followed by incubation with compound for 6 hrs by ELISA; how it was run: as §3
[7] = target: T3, Toll-like receptor 7 (Homo sapiens) (UniProt Q9NYK1); test: Agonist activity at TLR7 in human PBMC cells assessed as immunostimulatory activity by measuring fold increase in TNFalpha secretion at 10 uM incubated for 18 hrs by ELISA relative to 1V209
T3 sequence (whole entry): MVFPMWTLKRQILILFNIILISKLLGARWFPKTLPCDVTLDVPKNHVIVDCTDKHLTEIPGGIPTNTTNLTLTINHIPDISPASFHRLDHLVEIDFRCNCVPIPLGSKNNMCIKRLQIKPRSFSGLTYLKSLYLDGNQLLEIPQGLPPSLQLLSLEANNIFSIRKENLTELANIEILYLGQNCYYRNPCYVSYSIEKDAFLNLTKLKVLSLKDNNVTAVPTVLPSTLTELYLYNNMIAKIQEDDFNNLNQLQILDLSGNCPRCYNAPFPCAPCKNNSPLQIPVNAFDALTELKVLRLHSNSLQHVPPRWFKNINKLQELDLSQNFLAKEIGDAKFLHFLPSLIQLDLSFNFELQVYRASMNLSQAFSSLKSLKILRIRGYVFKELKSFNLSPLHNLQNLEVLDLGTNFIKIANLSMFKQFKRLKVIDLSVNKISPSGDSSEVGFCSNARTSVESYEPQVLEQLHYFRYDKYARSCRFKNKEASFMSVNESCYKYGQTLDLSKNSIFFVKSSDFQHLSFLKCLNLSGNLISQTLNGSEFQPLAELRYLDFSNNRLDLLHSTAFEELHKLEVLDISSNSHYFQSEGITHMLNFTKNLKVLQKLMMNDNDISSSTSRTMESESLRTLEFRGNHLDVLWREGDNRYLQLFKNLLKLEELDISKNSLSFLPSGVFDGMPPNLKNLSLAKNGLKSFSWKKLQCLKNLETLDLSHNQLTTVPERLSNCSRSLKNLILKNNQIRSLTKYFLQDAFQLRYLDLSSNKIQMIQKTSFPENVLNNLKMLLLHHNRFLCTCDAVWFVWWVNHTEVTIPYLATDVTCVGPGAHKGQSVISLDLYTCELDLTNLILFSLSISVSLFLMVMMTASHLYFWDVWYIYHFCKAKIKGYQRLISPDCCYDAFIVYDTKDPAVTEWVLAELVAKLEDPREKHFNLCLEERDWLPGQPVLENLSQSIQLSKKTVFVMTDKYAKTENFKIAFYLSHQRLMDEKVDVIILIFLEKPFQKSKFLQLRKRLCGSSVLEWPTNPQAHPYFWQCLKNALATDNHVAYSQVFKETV
How it was run: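 Human PBMC plated at 2×10^5 cells/well, exposed 18 h to 10 μM compound; 0.25% DMSO vehicle control. Cytokine in culture supernatant quantified by ELISA. Means ± SD of triplicate, representative of three independent experiments; one-way ANOVA with Dunnett's multiple comparisons test.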

| Compound | pEC50 [1] | Emax [2] | pEC50 [3] | Emax [4] | pEC50 [5] | pEC50 [6] | fold change (FC) [7] |
| --- | --- | --- | --- | --- | --- | --- | --- |
| COCCOc1nc(N)c2[nH]c(=O)n(Cc3ccc(C(=O)O)cc3)c2n1 | 6.60 | 100% | 6.36 | 100% | 5.67 | 5.68 | – |
| COCCOc1nc(N)c2nc(O)n(Cc3ccc(C(=O)N[C@H]4C(O)O[C@H](CO)[C@@H](O)[C@@H]4O)cc3)c2n1 (stereo partly specified) | 6.63 | 103% | 6.62 | 139% | – | – | 2 |
| COCCOc1nc(N)c2nc(O)n(Cc3ccc(C(=O)N[C@H]4C(O)O[C@H](CO)[C@H](O)[C@@H]4O)cc3)c2n1 (stereo partly specified) | 6.82 | 83% | 6.68 | 139% | – | – | – |
| COCCOc1nc(N)c2nc(O)n(Cc3ccc(C(=O)NC[C@H]4O[C@@H]5O[C@H]6[C@H](O)[C@@H](O)[C@@H](O[C@H]7[C@H](O)[C@@H](O)[C@@H](O[C@H]8[C@H](O)[C@@H](O)[C@@H](O[C@H]9[C@H](O)[C@@H](O)[C@@H](O[C@H]%10[C@H](O)[C@@H](O)[C@@H](O[C@H]%11[C@H](O)[C@@H](O)[C@@H](O[C@H]%12[C@H](O)[C@@H](O)[C@@H](O[C@H]4[C@H](O)[C@H]5O)O[C@@H]%12CO)O[C@@H]%11CO)O[C@@H]%10CO)O[C@@H]9CO)O[C@@H]8CO)O[C@@H]7CO)O[C@@H]6CO)cc3)c2n1 | 6.88 | 97% | 6.97 | 130% | – | – | – |
| COCCOc1nc(N)c2nc(O)n(Cc3ccc(C(=O)NC4O[C@H](CO)[C@@H](O)[C@H](O)[C@@H]4O)cc3)c2n1 (stereo partly specified) | 6.60 | 121% | 6.52 | 116% | – | – | – |
| COCCOc1nc(N)c2nc(O)n(Cc3ccc(C(=O)NC[C@H]4O[C@@H]5O[C@H]6[C@H](O)[C@@H](O)[C@@H](O[C@H]7[C@H](O)[C@@H](O)[C@@H](O[C@H]8[C@H](O)[C@@H](O)[C@@H](O[C@H]9[C@H](O)[C@@H](O)[C@@H](O[C@H]%10[C@H](O)[C@@H](O)[C@@H](O[C@H]%11[C@H](O)[C@@H](O)[C@@H](O[C@H]4[C@H](O)[C@H]5O)O[C@@H]%11CO)O[C@@H]%10CO)O[C@@H]9CO)O[C@@H]8CO)O[C@@H]7CO)O[C@@H]6CO)cc3)c2n1 | 6.54 | 135% | 6.82 | 127% | – | – | – |
| COCCOc1nc(N)c2nc(O)n(Cc3ccc(C(=O)NC4O[C@H](CO)[C@@H](O)[C@H](O)[C@H]4O)cc3)c2n1 (stereo partly specified) | 6.64 | 87% | 6.70 | 118% | 6.31 | 6.04 | – |
| COCCOc1nc(N)c2nc(O)n(Cc3ccc(C(=O)NC[C@H]4O[C@@H]5O[C@H]6[C@H](O)[C@@H](O)[C@@H](O[C@H]7[C@H](O)[C@@H](O)[C@@H](O[C@H]8[C@H](O)[C@@H](O)[C@@H](O[C@H]9[C@H](O)[C@@H](O)[C@@H](O[C@H]%10[C@H](O)[C@@H](O)[C@@H](O[C@H]4[C@H](O)[C@H]5O)O[C@@H]%10CO)O[C@@H]9CO)O[C@@H]8CO)O[C@@H]7CO)O[C@@H]6CO)cc3)c2n1 | 6.89 | 126% | 7.15 | 127% | – | – | – |
| COCCOc1nc(N)c2nc(O)n(Cc3ccc(C(=O)NC4O[C@H](CO)[C@@H](O[C@@H]5O[C@H](CO)[C@H](O)[C@H](O)[C@H]5O)[C@H](O)[C@H]4O)cc3)c2n1 (stereo partly specified) | 7.10 | 177% | 6.96 | 142% | – | – | – |
| COCCOc1nc(N)c2nc(O)n(Cc3ccc(C(=O)NC4O[C@H](CO)[C@@H](O[C@H]5O[C@H](CO)[C@@H](O)[C@H](O)[C@H]5O)[C@H](O)[C@H]4O)cc3)c2n1 (stereo partly specified) | 6.87 | 157% | 7.00 | 159% | 6.56 | 6.23 | 2 |
| COCCOc1nc(N)c2nc(O)n(Cc3ccc(C(=O)NC4O[C@H](CO)[C@H](O)[C@H](O)[C@H]4O)cc3)c2n1 (stereo partly specified) | 6.50 | 115% | 6.59 | 118% | – | – | – |
| COCCOc1nc(N)c2nc(O)n(Cc3ccc(C(=O)N[C@H]4[C@H](O)[C@H]5O[C@H]6[C@H](O)[C@@H](O)[C@@H](O[C@H]7[C@H](O)[C@@H](O)[C@@H](O[C@H]8[C@H](O)[C@@H](O)[C@@H](O[C@H]9[C@H](O)[C@@H](O)[C@@H](O[C@H]%10[C@H](O)[C@@H](O)[C@@H](O[C@H]%11[C@H](O)[C@@H](O)[C@@H](O[C@H]%12[C@H](O)[C@@H](O)[C@@H](O[C@@H]4[C@@H](CO)O5)O[C@@H]%12CO)O[C@@H]%11CO)O[C@@H]%10CO)O[C@@H]9CO)O[C@@H]8CO)O[C@@H]7CO)O[C@@H]6CO)cc3)c2n1 | 6.97 | 113% | 7.25 | 109% | – | – | – |
